An excerpt weighted towards active compounds, which were near 1.8% of everything screened.
PAD4 FP inh: inhibitors of human PAD4. recombinant PAD4, RCA probe fluorescence polarization. inhibition, % at 6.36 µM. hit rate 0.41% among 330,000. AID 485272. Q9UM07;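 active means percent inhibition above a cutoff equal to the mean of all tested compounds plus 3 SD, cut at about 15% in these data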;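 further: 0% = PAD4 with RCA probe and DMSO and 100% = probe without PAD4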
GSTO1 counter: counter-screen for RBBP9 inhibitors: inhibitors of human GSTO1; recombinant GSTO1, activity-based probe fluorescence polarization; inhibition, % at 5.96 µM; hit rate 1.1% among 300,000;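 active means inhibition above the campaign mean inhibition plus 3 SD, cut at about 35% in these data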;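 further: 0% = GSTO1-1 with DMSO and 100% = wells lacking GSTO1-1 enzyme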
Target sequence (P78417 whole entry, looked up): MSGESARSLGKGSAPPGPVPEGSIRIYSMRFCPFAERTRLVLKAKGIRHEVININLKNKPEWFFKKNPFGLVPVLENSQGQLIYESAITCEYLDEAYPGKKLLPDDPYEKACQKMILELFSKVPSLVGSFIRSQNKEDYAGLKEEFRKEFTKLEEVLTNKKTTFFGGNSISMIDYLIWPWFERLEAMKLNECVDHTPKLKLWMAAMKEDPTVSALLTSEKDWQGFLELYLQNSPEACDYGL
TDP2 absorb: blocks human TDP2 phosphodiesterase activity; recombinant TDP2, T5PNP hydrolysis, p-nitrophenol absorbance 415 nm; hit rate 0.34% among 370,000; O95551; inhibition, % at 12.8 µM;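 active means inhibition above the mean of all tested compounds plus 3 SD, set per campaign, cut at about 25% in these data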;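 further: 0% = DMSO with enzyme and 100% = buffer with substrate but no TDP2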
Target sequence (O95551 whole entry, looked up): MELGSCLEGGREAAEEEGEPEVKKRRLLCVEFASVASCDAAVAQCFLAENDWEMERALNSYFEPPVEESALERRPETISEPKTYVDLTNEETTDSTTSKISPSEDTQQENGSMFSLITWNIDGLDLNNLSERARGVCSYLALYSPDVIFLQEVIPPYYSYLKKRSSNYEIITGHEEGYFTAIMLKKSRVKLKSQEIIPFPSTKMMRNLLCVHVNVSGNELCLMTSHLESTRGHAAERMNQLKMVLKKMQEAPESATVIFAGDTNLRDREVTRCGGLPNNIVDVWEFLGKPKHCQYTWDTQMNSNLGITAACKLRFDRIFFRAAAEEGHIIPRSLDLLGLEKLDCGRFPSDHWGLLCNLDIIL
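Assay system: recombinant human TDP2 / Reagent: T5PNP substrate at 5 mM, a TopII-DNA adduct mimic / Measured by: epi absorbance from released p-nitrophenol / Evaluation: % inhibition relative to enzyme-containing and enzyme-free wells / Control set: enzyme-free and DMSO wells / Replicates: each compound tested once, singlicate / Schedule: enzyme reaction with compound for 2 h at 37 °C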
CTSL1 counter: cathepsin L1 inhibition, PFM18AAP counter-screen; recombinant F. hepatica cathepsin L1, Z-Leu-Arg-MCA fluorescence; inhibition, % at 5.96 µM; hit rate 0.49% among 300,000;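 active means inhibition above the mean of all tested compounds plus 3 SD, set per screening campaign, cut at about 17% in these data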;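 further: 0% = plate median of test compound wells and 100% = 1 µM Z-Phe-Ala-diazomethylketone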
Apaf-1 inh: blocks human Apaf-1 apoptosome activity; reconstituted apoptosome caspase-3 activity, DEVD-Rh110 fluorescence; inhibition, % at 20 µM; hit rate 0.71% among 330,000; active means inhibition of at least 40% at 20 µM;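 further: plate controls were DMSO wells for no effect and DEVD-CHO caspase inhibitor wells for full effect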
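Material: reconstituted apoptosome with Apaf-1, cytochrome c, caspase-9, procaspase-3, dATP / Buffer or medium: pH 7.5 Hepes buffer with CHAPS, BSA, DTT / Also added: cytochrome c with DEVD-Rh110 / Schedule: compound with Apaf-1, dATP, procaspase-3 30 min, then 50 min reaction, room temperature / Technique: rhodamine 110 fluorescence at Ex 480/Em 540 nm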
* marks the source's active call; other numbers are inactive results; · = no result shown.

SMILES	PAD4 FP inh	GSTO1 counter	TDP2 absorb	CTSL1 counter	Apaf-1 inh
COc1ccc(-n2nc(C(=O)NCC(=O)NC3CCCCCC3)c3ccccc3c2=O)c(OC)c1	2	1	-5	0	48*
COC(=O)CCCC1=CC2=CC(=O)C(C)(OC(=O)c3cccs3)C(=O)C2=CN1C1CCCC1 (stereo not given)	3	37*	22	4	37
CC(C)NC(=O)C1CCN(c2cncnc2)CC1	·	·	-8	·	·
Oc1ccc(Nc2nc(-c3ccc4ccccc4c3)cs2)cc1	2	5	7	4	-12
Cc1ccc(NC(=O)C2CCN(S(=O)(=O)c3ccc(F)cc3)CC2)cc1	1	2	0	0	2
COc1ccccc1NCc1nc2ccccc2n1C	·	·	6	·	·
COc1ccc(C)cc1Nc1n[n+](-c2ccccc2)c(-c2ccc(N(C)C)cc2)s1	-2	0	12	3	38
CCOC(=O)NNc1ccc2nonc2c1[N+](=O)[O-]	51*	89*	·	24*	96*
Cc1cccc2sc(N(CCN3CCOCC3)C(=O)CCS(=O)(=O)c3ccccc3)nc12	-4	-2	4	17*	10
Cc1cc(C)n(C(=O)/C(C#N)=N/Nc2cc(Cl)cc(Cl)c2)n1	-2	-12	·	20*	11
C#CCN1C(=O)[C@]2(OCCC=C[C@H]2C)c2cc(OC)ccc21	·	·	2	·	·
CN(Cc1ccccc1)CC(O)COc1ccc(CNCc2nccn2C)cc1 (stereo not given)	-2	3	-6	18*	2
Cc1ccc2sc(N(CCCN(C)C)C(=O)CCS(=O)(=O)c3ccccc3)nc2c1C	-1	-8	-14	40*	25
CC(C)CNC(=O)COC(=O)c1c2c(nc3ccccc13)CCC2	0	-3	21	1	7
COC(=O)c1[nH]c2ccccc2c1NC(=O)CN1CCN(C(=O)c2ccco2)CC1	-4	36*	3	-3	-11
O=C(COC(=O)CNC(=O)c1cccc(F)c1)NCCC1=CCCCC1	-6	-1	1	22*	6
O=C(CSc1nnc(C2CCCCC2)o1)N1CCCCC1	-2	-4	-5	23*	4
CC(C)CN1C(=O)C[C@]2(C(=O)N(C)c3ccc(NS(=O)(=O)C4CC4)cc32)C1c1ccccc1 (stereo not given in full)	·	·	-7	·	·
Cc1ccc(NC2=C/C(=N/S(=O)(=O)c3cccs3)c3ccccc3C2=O)cc1C	-17	30	-1	19*	·
COc1cccc(CNC(=O)CN2CCCc3ccccc32)c1	·	·	-4	·	·
CCN(CC)C(=O)CC[C@@H]1CC[C@]2(CCCN(Cc3cccs3)C2)O1	·	·	-12	·	·
COc1ccc(NC(=O)COC(=O)C(CC(C)C)N2C(=O)C3CC=CCC3C2=O)cc1Cl (stereo not given)	-2	-1	1	52*	6
O=C(NC(=S)Nc1cccc(S(=O)(=O)NC2=NCCC2)c1)c1cc(-c2ccco2)nc2ccccc12	-5	7	-2	3	14
Cc1nc2sccn2c(=O)c1CCN1CCC(=C(c2ccccc2)c2ccc(F)cc2)CC1	-4	0	·	7	42*
O=C(CCS(=O)(=O)c1ccc(Br)s1)N1CCc2ccccc21	-4	36*	-2	2	6
SMILES	PAD4 FP inh	GSTO1 counter	TDP2 absorb	CTSL1 counter	Apaf-1 inh
COc1cc(OC)c(C2CC(=O)N3CN(c4ccccc4C)CSC3=C2C#N)cc1OC (stereo not given)	-21	36*	-3	31*	66*
C[C@@H]1C(=O)N2N=Cc3cc4ccccc4cc3[C@H]2N2N=Cc3cc4ccccc4cc3[C@@H]12	·	·	12	·	·
CCOC(=O)CC[C@H]1CC[C@]2(CCCN(C(=O)c3ccccc3)C2)O1	·	·	-5	·	·
CCc1nc2sc3c(c2c(=O)n1NC(=O)CCl)CCCC3	2	58*	3	1	-11
C/C(=N/NC(N)=S)c1cc2ccc(O)cc2oc1=O	-15	29	15	20*	-5
CCN(C)C(=O)CN1C(=O)C2CCCCN2C(=O)c2ccccc21 (stereo not given)	·	·	-14	·	·
C#CCOCCOCCOCCNc1nc(N2CCN(C(=O)CCCCCCCCCCNC(=O)[C@H](CCCCN)n3cc(CCCC(=O)O)nn3)CC2)nc(N2CCN(C(=O)CCCCCCCCCCNC(=O)[C@H](CCCCN)n3cc(CCCC(=O)O)nn3)CC2)n1	7	0	·	5	18
COc1ccc(NC(=O)NC(C)(C(F)(F)F)C(F)(F)F)cc1	4	7	4	-2	0
CC(C)(C)NC(=O)[C@@H](c1cccnc1)N(C(=O)c1ccco1)c1ccc(C(C)(C)C)cc1	·	·	1	·	·
O=C(O)C1Nc2c(O)cc(Cl)c([N+](=O)[O-])c2C2C=CCC12 (stereo not given)	-4	57*	17	2	29
CCc1cccc(CC)c1NC(=S)/C(=C(\[O-])c1ccc(Cl)s1)[n+]1ccccc1	4	9	-3	34*	15
O=C(COC(=O)CNC(=O)c1ccc(Cl)cc1Cl)Nc1ccc(N2CCOCC2)cc1	-4	10	-1	17*	2
COC(=O)C1=C(C)N(C)C(=NCC2CC2)NC1c1ccccc1 (stereo not given)	·	·	9	·	·
C=CCOc1ccc(C(=O)c2ccccc2)c(OCC(=O)NC2(C#N)CCCC2)c1	-4	-5	1	18*	21
COc1cc(NC(=O)C2CCCN(S(=O)(=O)c3ccc(C)c(C)c3)C2)cc(OC)c1 (stereo not given)	·	·	8	·	·
O=C1C2CC=C(Cl)CC2C(=O)N1CCc1ccccc1 (stereo not given)	-2	16	-16	44*	-2
Nc1nc(O)c(N=Nc2ccc(S(N)(=O)=O)cc2)c(=O)[nH]1	·	·	-9	·	-10
CC(C)NC[C@H](O)COc1cccc2[nH]ccc12	0	0	-2	86*	-7
O=C(CSc1nc2ccccc2o1)N/N=C/c1ccccc1	-4	1	-9	7	14
Nc1nn2c(-c3ccccc3)cc(=O)[nH]c2c1N=Nc1ccc(O)cc1	-11	21	3	3	41*
Fc1ccc(C2=Nn3c(nnc3C3CCCCC3)SC2)cc1	·	·	4	·	·
Cc1cccc(NC(=O)[C@H]2CC(=O)O[C@@H]2c2ccccc2)c1C	·	·	3	·	·
COc1ccc2[nH]c(=O)c(C(c3nnnn3C3CCCCC3)N3CCN(C)CC3)cc2c1 (stereo not given)	-1	4	-8	2	5
Cc1cc(C(=O)OCC(=O)N2CCC(c3ccccc3)=N2)ccc1[N+](=O)[O-]	2	-5	10	0	4
COCCNC(=S)N(C)[C@H]1C[C@H]2c3[nH]c4c(-c5ccccc5)cccc4c3CCN2C[C@H]1[C@H](C)O	·	·	-2	·	·
CCOc1cc(N2CCOCC2)c(OCC)cc1NC(=O)COC(=O)c1cc(C)oc1C	1	12	-2	41*	-1
Cc1ccccc1/C=C1\SC(=S)N(/N=C/c2cc([N+](=O)[O-])ccc2O)C1=O	3	35*	3	9	-4
CCCC(=O)N(Cc1cc(=O)[nH]c2ccccc12)c1ccc(C)cc1C	·	·	-5	·	19
CC(NC(=O)Cc1ccccc1)c1ccccc1 (stereo not given)	-7	8	-9	-3	-1
Cc1cc(C)cc(NC(=S)NCc2ccc3[nH]c4c(c3c2)CCCC4)c1	-2	1	-2	3	14

Screening results from PubChem.
